# Compounds with a hit are over-represented: about 1.4% of the library has one in this group of screens.
# HDAC3 inh: human HDAC3 inhibition; O15379; recombinant HDAC3, fluorogenic peptide/trypsin coupled, fluorescence; inhibition, % at 8.3 µM; 320,000 compounds, 0.15% hits; in the data active means inhibition above about 26%, passing the limit was not always enough; inconclusive means no clear call, values can overlap the other calls
# Target sequence (O15379 whole entry, looked up): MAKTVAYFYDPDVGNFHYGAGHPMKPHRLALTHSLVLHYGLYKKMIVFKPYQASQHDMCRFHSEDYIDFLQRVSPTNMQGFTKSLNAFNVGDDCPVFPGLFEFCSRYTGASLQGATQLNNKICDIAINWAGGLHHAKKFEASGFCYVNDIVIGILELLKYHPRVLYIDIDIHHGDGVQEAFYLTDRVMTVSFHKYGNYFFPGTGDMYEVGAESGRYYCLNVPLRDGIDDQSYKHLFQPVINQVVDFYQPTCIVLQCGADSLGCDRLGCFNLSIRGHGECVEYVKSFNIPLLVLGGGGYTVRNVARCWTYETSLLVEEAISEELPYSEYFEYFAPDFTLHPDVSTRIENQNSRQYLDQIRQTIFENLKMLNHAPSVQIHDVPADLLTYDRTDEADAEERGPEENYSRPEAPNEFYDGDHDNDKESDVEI
# IDE cell activ: IDE (human) activation, cell-based; P14735; HEK cells, FAbeta-B cleavage, fluorescence polarization; 0% vehicle, 100% cell-free pure enzyme wells; activation, % at 5.96 µM; 340,000 compounds, 0.073% hits; AID 493087;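 active means activation above the mean of all tested compounds plus 3 SD, set per screening campaign, cut at about 17% in these data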
# IDE inh: inhibits human insulin-degrading enzyme in HEK cells; inhibition, % at 5.59 µM; FAbetaB cleavage, fluorescence polarization; P14735; 320,000 compounds, 0.41% hits;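 active means percent inhibition above the average of all tested compounds plus 3 SD, set per screening campaign, cut at about 16% in these data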;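 further: IDE supplied by intact live HEK cells; FP after avidin binding of uncleaved biotin substrate so inhibition keeps polarization high; 0% = DMSO wells and 100% = 60 µM reference IDE inhibitor Ii1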
# Yeast superoxide: caloric restriction mimetics inhibiting age-related superoxide in yeast. S. cerevisiae aged cells, superoxide DHE fluorescence; stronger effect = lower value. superoxide response (% of plate mean), % at 10 µM. 330,000 compounds, 0.18% hits;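 active means superoxide response under a set limit, about three screen SD below normal, cut at about 65% in these data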;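 further: yeast aged for seven days with compound at 30 °C before DHE staining; 100% = average MFI of all compound-treated wells on the plate with controls excluded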
# Efflux pump mplx: antifungal efflux pump inhibition, Nile Red retention | 330,000 compounds, 0.44% hits | S. cerevisiae Candida pump triplex | inhibition, % at 10 µM;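 active means plate passing quality check with inhibition over a set limit, or well fluorescence over plate mean plus 4 SD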;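 further: Nile Red retained in pooled yeast measured as flow cytometry median fluorescence; 0% = buffer negative control and 100% = Enniatin B positive control; higher means more Nile Red kept so more efflux inhibition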
# Tb MetRS inh: Trypanosoma brucei MetRS inhibition; inhibition, % at 11.9 µM; AID 624268; purified T. brucei MetRS, ATP depletion, Kinase-Glo luminescence; 360,000 compounds, 0.4% hits;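 active means inhibition above a per-plate cutoff of the control wells' mean inhibition plus 3 SD, cut at about 5.5% in these data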;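 further: 0% = DMSO wells median and 100% = median of wells with control inhibitor compound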
#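 Dosing: 11.9 µM single point; system: parasite MetRS enzyme; technique: luminescence of leftover ATP; times: 15 min enzyme-compound preincubation, 2 h reaction, 10 min detection, 25 °C; replicates: each compound tested once; read-out basis: percent inhibition relative to median high and low control wells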
# Yeast cmpd fluor: flagged as fluorescent in efflux inhibitor counter-screen; S. cerevisiae AD/pABC3, compound fluorescence, flow cytometry; AID 588517; fluorescence ratio to DMSO, % at 10 µM; shares compounds with Efflux pump mplx; 1,700 compounds, 4% hits;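 active means fluorescence ratio to DMSO above its plate's cutoff, the plate mean ratio plus 5 SD, cut at about 210% in these data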;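 further: unstained yeast with no Nile Red so the signal is compound autofluorescence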
# CaMdr1 efflux inh: blocks the Candida albicans Mdr1 efflux pump in yeast | shares compounds with Efflux pump mplx | S. cerevisiae AD/CaMDR1, Nile Red efflux, flow cytometry | inhibition, % at 10 µM | 1,700 compounds, 1% hits; in the data active means inhibition above about 26%;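 further: 0% = DMSO vehicle and 100% = reference inhibitor; higher means more Nile Red retained so more efflux inhibition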
# CaCdr2 efflux inh: inhibitors of Candida albicans Cdr2 efflux pump | S. cerevisiae AD/CaCDR2, Nile Red retention, flow cytometry | Nile Red retention ratio vs DMSO, % at 10 µM | shares compounds with Efflux pump mplx | AID 588520 | 1,700 compounds, 4% hits; in the data active means Nile Red retention ratio vs DMSO above about 190%;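 further: higher ratio means more blocking of Cdr2 efflux of the dye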
# CaCdr1 efflux inh: inhibitors of Candida albicans Cdr1 efflux pump | 1,700 compounds, 1% hits | S. cerevisiae AD/CaCDR1, Nile Red efflux, flow cytometry | shares compounds with Efflux pump mplx | inhibition, % at 10 µM;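 active means inhibition above the screen-wide mean plus twice its standard deviation, cut at about 32% in these data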
# An asterisk follows results filed as active; u = inconclusive; x = not tested or not shown.
SMILES,HDAC3 inh,IDE cell activ,IDE inh,Yeast superoxide,Efflux pump mplx,Tb MetRS inh,Yeast cmpd fluor,CaMdr1 efflux inh,CaCdr2 efflux inh,CaCdr1 efflux inh
O=C(CSc1ccc(-c2ccccc2)nn1)NC1CCCCC1,6,0,6,107,5.7*,0,98,0,95,0
N#CCCn1cc(/C=N/O)c(-c2ccc(Cl)cc2)n1,-7,-3,-6,132,6.7*,-1,104,0,103,0
CCc1nnc(NC(=O)CSc2n[nH]c(-c3ccccc3O)n2)s1,-3,-2,7,101,0,0,x,x,x,x
CCOC(=O)C1CCN(S(=O)(=O)c2ccc3c(c2)CCN3C(=O)C2CCC2)CC1,-6,3,-2,112,0,0,118,0,120,0
O=C(C[C@H]1CC[C@H]2[C@@H](COC[C@@H](O)CN2S(=O)(=O)c2ccc(F)cc2)O1)N[C@@H]1CCN(Cc2ccccc2)C1,x,x,x,x,x,0,x,x,x,x
Cc1cccc(NS(=O)(=O)c2ccc(C3CCCCC3)cc2)n1,-16,-6,3,128,8.2*,-1,99,0,103,0
O=C(CNC(=O)C1COc2ccccc2O1)N/N=C\c1cccc(O)c1 (stereo unspecified),0,11,0,103,7.6*,4,89,0,87,0
C[n+]1ccc(/C=C/c2cccs2)cc1,-4,2,6,105,0,-1,x,x,x,x
CCOc1ccccc1C=C1SC(=S)NC1=O,x,1,x,x,x,0,x,x,x,x
C[C@H](O)[C@@H]1C(=O)N2CCc3c([nH]c4ccccc34)[C@@H]2C[C@@H]1N(C)C(=O)c1ccco1,x,x,x,x,x,3,x,x,x,x
CN(Cc1ccccc1)C(=O)CC(c1ccccc1)c1cc(Cl)ccc1O (stereo unspecified),-2,4,-1,115,0,0,x,x,x,x
CCCSc1nnc(NC(=O)Nc2ccccc2)s1,-4,-6,-3,127,15*,1,113,0,117,0
CCN1CCN(c2cc(SC(C)C)nc(-c3ccc(OC)cc3)n2)CC1,x,3,x,x,x,-1,106,0,104,0
O=C(Nc1ccccc1Cl)c1ccccc1Oc1ccc(C(F)(F)F)cc1[N+](=O)[O-],4,-2,-1,106,0.4*,-1,107,0,101,0
CN1CCN(Cc2cc(Cl)c3cccnc3c2OC(=O)c2cccs2)CC1,3,3,2,105,11*,0,97,0,98,0
Cc1ccc(/C=C2\CCC3=C2OC(N)=C(C#N)C3c2ccc(C)cc2)cc1 (stereo unspecified),4,-44,56*,108,3.6*,0,118,0,125,0
COc1cc(CNc2ccc(C(=O)O)cc2)cc(Br)c1OCC(=O)NC(C)(C)C,4,6,4,95,21*,0,108,0,102,0
CC(C)CC(N)c1csc(NC(=O)Nc2ccccc2C(C)(C)C)n1 (stereo unspecified),x,x,x,x,x,0,x,x,x,x
COc1ccc2[nH]cc(C(=O)CN3CCC(C)CC3)c2c1,-1,1,-3,108,8.2*,-2,105,0,112,0
COC(=O)C1=C(C(=O)OC)[C@@H]2N(Cc3ccccc3)c3ccccc3[C@@]23C[C@@H](C(=O)OC)N=C3N1,5,5,0,95,0,0,x,x,x,x
COc1ccc(C(C)n2c(C)c3c(C)nnc(C)c3c2C)cc1 (stereo unspecified),-4,1,1,118,6.7*,-1,106,0,103,0
N#CC1(NC(=O)COC(=O)c2cc(=O)[nH]c3ccccc23)CCCCC1,-2,3,0,112,0,0,x,x,x,x
N#CCC(=O)N/N=C/c1ccc(N2N=C(c3ccccc3)CC2c2ccccc2)cc1 (stereo unspecified),-4,1,9,109,1,0,x,x,x,x
c1csc(-c2nc3c4ccccc4c4ccccc4c3[nH]2)c1,-14,-2,1,121,0.4*,1,105,0,91,0
Cc1cccc(NC(=S)N(CCN(C)C)Cc2cccs2)c1,1,-2,9,99,1.0*,0,89,0,96,0
SMILES,HDAC3 inh,IDE cell activ,IDE inh,Yeast superoxide,Efflux pump mplx,Tb MetRS inh,Yeast cmpd fluor,CaMdr1 efflux inh,CaCdr2 efflux inh,CaCdr1 efflux inh
O=C(c1ccccc1)c1nn(-c2ccccc2)c(=O)cc1-c1ccccc1,x,x,x,x,x,0,x,x,x,x
CCCn1nc(NC(=O)c2cccs2)c2cc3ccccc3nc21,-5,3,6,99,0,0,x,x,x,x
CCCc1cc(N2CCCC(C(=O)Nc3cc(Cl)ccc3OC)C2)n2ncnc2n1 (stereo unspecified),0,-2,7,95,0,-1,x,x,x,x
CC(OC(=O)c1cc(S(=O)(=O)N(C)C)ccc1N1CCCC1)C(=O)NCc1ccccc1 (stereo unspecified),-7,4,0,98,0,0,x,x,x,x
COc1ccc2nc(NC(=O)c3ccoc3C)sc2c1,-11,-4,1,101,7.5*,-3,120,0,120,0
CN(C)S(=O)(=O)c1ccc(N2CCCC2)c(C(=O)Nc2nc3c(ccc4ccccc43)s2)c1,-8,-1,5,96,1.9*,0,108,0,123,0
CN(c1ccc(OCC(=O)Nc2ccc(S(N)(=O)=O)cc2)cc1)S(=O)(=O)c1ccc(F)cc1,x,3,x,x,x,-1,x,x,x,x
CN(Cc1ccccc1)C(=O)c1ccc(NC(=O)Cc2ccc(NC(=O)C3CCN(C(=O)C4CCCC4)CC3)cc2)cc1,x,0,x,x,x,1,x,x,x,x
COc1ccc(OCc2cc(C(=O)N3CCCCCC3)no2)c(Cl)c1,0,6,-1,98,0,1,x,x,x,x
CCSc1nc2c(c(=O)[nH]1)C(c1ccncc1)C(C(=O)OC(C)C)=C(C)N2 (stereo unspecified),-4,4,3,110,0.4*,0,92,0,107,0
O=C1/C(=C/c2cccc(Br)c2)SC(=S)N1/N=C/c1cc([N+](=O)[O-])ccc1O,2,-2,0,108,0,-1,97,0,83,0
COC(=O)[C@@]12CCCCN1[C@H](c1ccc(-c3ccc4c(c3)OCO4)c(OC)c1)[C@@H]1C(=O)N(C)C(=O)[C@@H]12,9,7,-2,105,0,0,x,x,x,x
